Active and inactive are the calls of the source. No cut-off for these calls is given here.
Tests used:
[1] = system: Escherichia coli; test: Antimicrobial activity against Escherichia coli ATCC 25922 at 10 ug after 18 hrs by agar well diffusion assay; format: functional; conditions: ATCC 25922, 18 h, read-out: DIZ
In short: (§1)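 Agar-well diffusion with ampicillin and chloramphenicol as reference antibacterials. Bacteria were grown to exponential phase in nutrient broth at 37 °C for 18 h and adjusted to 10^8 cfu/mL against McFarland density. The suspension was mixed into medium and poured into plates, and 6.0 mm wells were cut. After incubation, inhibition zone diameter was read in mm. Values are the mean of three experiments.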

[2] = system: Staphylococcus aureus; test: Antimicrobial activity against Staphylococcus aureus ATCC 25923 at 10 ug after 18 hrs by agar well diffusion assay; format: functional; conditions: ATCC 25923, 18 h, read-out: DIZ; in short: as §1
[3] = system: Escherichia coli; test: Antimicrobial activity against Escherichia coli ATCC 35218 at 10 ug after 18 hrs by agar well diffusion assay; format: functional, organism-based
[4] = system: Bacillus spizizenii; test: Antimicrobial activity against Bacillus subtilis ATCC 6633 at 10 ug after 18 hrs by agar well diffusion assay; format: functional; conditions: ATCC 6633, 18 h, read-out: DIZ; in short: as §1
[5] = system: Bacillus cereus; test: Antimicrobial activity against Bacillus cereus NRRL-B-3711 at 10 ug after 18 hrs by agar well diffusion assay; format: functional; conditions: NRRL-B-3711, 18 h, read-out: DIZ; in short: as §1
[6] = system: Pseudomonas aeruginosa; test: Antimicrobial activity against Pseudomonas aeruginosa ATCC 27853 at 10 ug after 18 hrs by agar well diffusion assay; format: functional; conditions: ATCC 27853, 18 h, read-out: DIZ; in short: as §1
[7] = system: Escherichia coli; test: Binding affinity to Escherichia coli pBR322 plasmid DNA assessed as retardation of electrophoretic migration of supercoiled form I DNA at 312 to 5000 uM after 24 hrs by agarose gel electrophoresis
In short: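 pBR322 plasmid DNA was incubated with the compounds at 37 °C for 24 h in the dark. Mixtures were run on a 1% agarose gel in TAE buffer (pH 8.0) for 3 h at 60 V. Mobility of supercoiled form I and nicked form II DNA was compared with untreated plasmid.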

[8] = system: Bacillus spizizenii; test: Antimicrobial activity against Bacillus subtilis ATCC 6633 at 2500 uM after 18 hrs by agar well diffusion assay; format: functional; conditions: ATCC 6633, 18 h, read-out: DIZ
In short: (§2)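 Bacteria were grown to exponential phase in nutrient broth at 37 °C for 18 h and adjusted to 10^8 cfu/mL against McFarland density. The culture suspension was mixed into the medium and poured into plates with 6.0 mm wells. Each well received 50 of the compound solution in DMSO. Inhibition zone diameter was read in mm; the value is the mean of three experiments.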

[9] = system: MCF7; test: Cytotoxicity against human MCF7 cells assessed as reduction in cell viability at 1 mg/ml after 24 hrs by MTT assay; format: functional
In short: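 Cells were exposed to compounds for 24 h, then to MTT for 4 h. Formazan was dissolved in DMSO and absorbance read at 540 nm. Relative viability (%) was determined, with cisplatin as positive control.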

[10] = system: Escherichia coli; test: Antimicrobial activity against Escherichia coli ATCC 25922 after 18 hrs by agar well diffusion assay; format: functional; in short: as §2
[11] = system: Bacillus cereus; test: Antimicrobial activity against Bacillus cereus NRRL-B-3711 after 18 hrs by agar well diffusion assay; format: functional; in short: as §2
[12] = system: Escherichia coli; test: Antimicrobial activity against Escherichia coli ATCC 25922 at 30 ug after 18 hrs by agar well diffusion assay; format: functional; conditions: ATCC 25922, 18 h, read-out: DIZ; in short: as §1
[13] = system: Pseudomonas aeruginosa; test: Antimicrobial activity against Pseudomonas aeruginosa ATCC 27853 at 30 ug after 18 hrs by agar well diffusion assay; format: functional; conditions: ATCC 27853, 18 h, read-out: DIZ; in short: as §1
[14] = system: Bacillus cereus; test: Antimicrobial activity against Bacillus cereus NRRL-B-3711 at 30 ug after 18 hrs by agar well diffusion assay; format: functional; conditions: NRRL-B-3711, 18 h, read-out: DIZ; in short: as §1
[15] = system: Escherichia coli; test: Antimicrobial activity against Escherichia coli ATCC 35218 at 30 ug after 18 hrs by agar well diffusion assay; format: functional; conditions: ATCC 35218, 18 h, read-out: DIZ; in short: as §1
[16] = system: Bacillus spizizenii; test: Antimicrobial activity against Bacillus subtilis ATCC 6633 at 30 ug after 18 hrs by agar well diffusion assay; format: functional; conditions: ATCC 6633, 18 h, read-out: DIZ; in short: as §1
[17] = system: Staphylococcus aureus; test: Antimicrobial activity against Staphylococcus aureus ATCC 25923 at 30 ug after 18 hrs by agar well diffusion assay; format: functional; conditions: ATCC 25923, 18 h, read-out: DIZ; in short: as §1
[18] = system: Candida tropicalis; test: Antimicrobial activity against Candida tropicalis ATCC 13803 at 50 ug after 18 hrs by agar well diffusion assay; format: functional; conditions: ATCC 13803, 18 h, read-out: DIZ
[19] = system: Candida albicans; test: Antimicrobial activity against Candida albicans ATCC 10231 at 50 ug after 18 hrs by agar well diffusion assay; format: functional; conditions: ATCC 10231, 18 h, read-out: DIZ
[20] = system: Bacillus spizizenii; test: Antimicrobial activity against Bacillus subtilis ATCC 6633 after 18 hrs by agar well diffusion assay; format: functional; in short: as §2

Structure (SMILES): CC1(C)S[C@@H]2[C@H](NC(=O)[C@H](N)c3ccccc3)C(=O)N2[C@H]1C(=O)O [AMPICILLIN]
- zone of inhibition at 10 µg/disc [1]: 20.3 mm
- zone of inhibition at 10 µg/disc [2]: 35 mm
- diameter of the inhibition zone (DIZ) [3]: inactive
- zone of inhibition at 10 µg/disc [4]: 30.3 mm
- zone of inhibition at 10 µg/disc [5]: 10 mm
- zone of inhibition at 10 µg/disc [6]: 28 mm

Structure (SMILES): ClP12=NP34=N[P@](Cl)(=NP(N5CCCCC5)(N5CCCCC5)=N1)Oc1ccccc1CN3CCCN4Cc1ccccc1O2 (single isomer, unassigned)
- Activity [7]: Active
- zone of inhibition at 2500 µM [8]: 9 mm
- Activity [9]: 40%

Structure (SMILES): ClP12=NP(N3CCC4(CC3)OCCO4)(N3CCC4(CC3)OCCO4)=N[P@@]3(Cl)=N[P@]4(=N1)N(CCN4Cc1ccccc1O3)Cc1ccccc1O2 (single isomer, unassigned)
- Activity [9]: inactive

Structure (SMILES): ClP12=NP34=N[P@](Cl)(=NP(N5CCC6(CC5)OCCO6)(N5CCC6(CC5)OCCO6)=N1)Oc1ccccc1CN3CCN4Cc1ccccc1O2 (single isomer, unassigned)
- Activity [9]: inactive

Structure (SMILES): [K+].[K+].[O-]c1ccccc1CNCCCNCc1ccccc1[O-]
- diameter of the inhibition zone (DIZ) [10]: 10.3 mm
- diameter of the inhibition zone (DIZ) [11]: 11 mm

Structure (SMILES): ClP12=NP34=NP(Cl)(=NP(N5CCC6(CC5)OCCO6)(N5CCC6(CC5)OCCO6)=N1)Oc1ccccc1CN3CCCN4Cc1ccccc1O2 (single isomer, unassigned)
- zone of inhibition at 2500 µM [8]: 7 mm
- Activity [9]: inactive

Structure (SMILES): C1CCNCC1 [PIPERIDINE]
- diameter of the inhibition zone (DIZ) [10]: 11 mm
- diameter of the inhibition zone (DIZ) [11]: 13 mm

Structure (SMILES): Cl[P@@]12=NP34=N[P@](Cl)(=NP(N5CCCCC5)(N5CCCCC5)=N1)Oc1ccccc1CN3CCN4Cc1ccccc1O2 (mixture of isomers)
- Activity [7]: Active
- Activity [9]: 40%

Structure (SMILES): O=C(N[C@H](CO)[C@H](O)c1ccc([N+](=O)[O-])cc1)C(Cl)Cl [CHLORAMPHENICOL]
- zone of inhibition at 30 µg/disc [12]: 26.6 mm
- zone of inhibition at 30 µg/disc [13]: 21.9 mm
- zone of inhibition at 30 µg/disc [14]: 23.4 mm
- zone of inhibition at 30 µg/disc [15]: 10.5 mm
- zone of inhibition at 30 µg/disc [16]: 31 mm
- zone of inhibition at 30 µg/disc [17]: 29.6 mm

Structure (SMILES): CC(=O)N1CCN(c2ccc(OCC3COC(Cn4ccnc4)(c4ccc(Cl)cc4Cl)O3)cc2)CC1 (stereo unspecified) [KETOCONAZOLE]
- zone of inhibition at 50 µg/disc [18]: 29 mm
- zone of inhibition at 50 µg/disc [19]: 30 mm

Structure (SMILES): Cl[P@@]12=NP34=N[P@](Cl)(=NP(N5CCC6(CC5)OCCO6)(N5CCC6(CC5)OCCO6)=N1)Oc1ccccc1CN3CCCN4Cc1ccccc1O2 (mixture of isomers)
- Activity [9]: inactive

Structure (SMILES): C1CC2(CCN1)OCCO2
- diameter of the inhibition zone (DIZ) [10]: 11 mm
- diameter of the inhibition zone (DIZ) [11]: 13 mm
- diameter of the inhibition zone (DIZ) [20]: 12 mm

From ChEMBL document CHEMBL3352527, “Phosphorus-nitrogen compounds. Part 29. Syntheses, crystal structures, spectroscopic and stereogenic properties, electrochemical investigations, antituberculosis, antimicrobial and cytotoxic activities and DNA interactions of ansa-spiro-ansa cyclotetraphosphazenes” (2014)
